Experimental data as given in ChEMBL document CHEMBL1133510, “Synthesis and evaluation of novel steroidal oxime inhibitors of P450 17 (17 alpha-hydroxylase/C17-20-lyase) and 5 alpha-reductase types 1 and 2” (J Med Chem, 2000).

How the values were obtained:
[1] = species: Rattus norvegicus; assay: Percent decrease in plasma testosterone after 6 hr; type: functional
Outline: (§1)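 Adult male Sprague-Dawley rats, 7–8 per group, each received one intraperitoneal dose of 0.019 mmol/kg in olive oil/benzyl alcohol (95:5). Blood was drawn by cardiac puncture under diethyl ether anaesthesia at 2 or 6 h. Plasma testosterone was measured by double-antibody [125I]RIA (detection limit 0.1 ng/mL) and compared with vehicle controls.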

[2] = species: Rattus norvegicus; assay: Percent decrease in plasma testosterone after 2 hr; type: functional; outline: as §1
[3] = target: T1, Steroid 17-alpha-hydroxylase/17,20 lyase (Rattus norvegicus, UniProt P11715); assay: Evaluated for the inhibitory activity towards Cytochrome P450 17 rat enzyme using testicular microsome at 25 uM of substrate (progesterone); set-up: species or system Testis
T1 sequence (P11715 whole entry): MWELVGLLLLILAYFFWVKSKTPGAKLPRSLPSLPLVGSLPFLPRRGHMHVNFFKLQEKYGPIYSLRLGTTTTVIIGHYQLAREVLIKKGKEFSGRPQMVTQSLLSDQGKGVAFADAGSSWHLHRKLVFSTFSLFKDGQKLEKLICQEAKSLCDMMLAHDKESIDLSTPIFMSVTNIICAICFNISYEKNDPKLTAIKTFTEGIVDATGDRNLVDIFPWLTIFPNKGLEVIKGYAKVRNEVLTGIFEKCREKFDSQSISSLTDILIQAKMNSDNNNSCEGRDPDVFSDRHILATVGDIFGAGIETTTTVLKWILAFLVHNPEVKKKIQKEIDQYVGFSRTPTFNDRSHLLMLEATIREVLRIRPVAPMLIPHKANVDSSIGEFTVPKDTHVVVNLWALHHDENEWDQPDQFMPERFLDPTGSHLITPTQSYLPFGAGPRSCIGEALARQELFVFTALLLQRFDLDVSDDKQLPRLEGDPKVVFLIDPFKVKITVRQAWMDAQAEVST
Outline: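 Testicular microsomes (human for human enzyme, rat for rat enzyme) incubated with progesterone substrate at 25 µM; product measured by RP-HPLC with UV detection. IC50 = concentration giving 50% inhibition, mean of at least two experiments.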

[4] = target: T2, Steroid 17-alpha-hydroxylase/17,20 lyase (Homo sapiens, UniProt P05093); assay: Evaluated for the inhibitory activity towards Cytochrome P450 17 human enzyme using testicular microsome at 25 uM of substrate (progesterone); set-up: species or system Testis
T2 sequence (P05093 whole entry): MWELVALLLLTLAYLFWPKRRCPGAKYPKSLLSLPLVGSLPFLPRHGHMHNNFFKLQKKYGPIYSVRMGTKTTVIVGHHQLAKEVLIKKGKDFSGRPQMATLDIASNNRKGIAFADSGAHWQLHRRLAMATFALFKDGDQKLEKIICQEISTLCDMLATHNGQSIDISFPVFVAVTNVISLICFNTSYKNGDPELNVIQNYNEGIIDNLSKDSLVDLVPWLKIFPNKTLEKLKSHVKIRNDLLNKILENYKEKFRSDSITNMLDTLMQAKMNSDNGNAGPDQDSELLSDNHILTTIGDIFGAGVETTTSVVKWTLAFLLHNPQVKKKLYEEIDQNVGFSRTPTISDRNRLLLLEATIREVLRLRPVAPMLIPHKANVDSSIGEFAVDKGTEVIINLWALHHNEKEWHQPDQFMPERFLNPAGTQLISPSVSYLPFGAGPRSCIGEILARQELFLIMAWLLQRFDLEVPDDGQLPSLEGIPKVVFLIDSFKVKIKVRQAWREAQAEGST

[5] = target: T2, Steroid 17-alpha-hydroxylase/17,20 lyase; assay: Inhibition of Human P450 17 and NADPH-P450 reductase co-expressed in Escherichia coli with 25 uM progesterone
[6] = target: T3, 3-oxo-5-alpha-steroid 4-dehydrogenase 2 (Homo sapiens, UniProt P31213); assay: Evaluated for the inhibitory activity against human steroid 5-alpha-reductase type 2 from human BPH tissue at 210 nM of testosterone
T3 sequence (P31213 whole entry): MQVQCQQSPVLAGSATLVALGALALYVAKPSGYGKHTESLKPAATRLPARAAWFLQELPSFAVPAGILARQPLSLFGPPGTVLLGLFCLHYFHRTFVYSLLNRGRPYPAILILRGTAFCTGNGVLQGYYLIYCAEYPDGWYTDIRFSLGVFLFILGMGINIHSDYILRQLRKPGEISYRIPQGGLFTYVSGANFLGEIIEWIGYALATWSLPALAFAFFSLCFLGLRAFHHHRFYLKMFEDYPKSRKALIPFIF
Outline: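 Enzyme from prostate homogenate of BPH patients, assayed at pH 5.5 with radiolabeled testosterone at 210 nM; product separated by HPLC. IC50 taken as inhibitor concentration giving 50% inhibition; mean of at least two experiments.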

[7] = target: T2, Steroid 17-alpha-hydroxylase/17,20 lyase; assay: Inhibition of Cytochrome P450 17 of human testicular microsome at 25 uM progesterone; No inhibition
[8] = target: T1, Steroid 17-alpha-hydroxylase/17,20 lyase; assay: Inhibition of Cytochrome P450 17 from rat testicular microsome at 25 uM progesterone; No inhibition
[9] = target: T4, P450 scc (cholesterol side-chain cleavage enzyme, mitochondrial) (Bos taurus, UniProt P00189); assay: Inhibition of P450 scc at 25 uM; conditions: cattle
T4 sequence (P00189 whole entry): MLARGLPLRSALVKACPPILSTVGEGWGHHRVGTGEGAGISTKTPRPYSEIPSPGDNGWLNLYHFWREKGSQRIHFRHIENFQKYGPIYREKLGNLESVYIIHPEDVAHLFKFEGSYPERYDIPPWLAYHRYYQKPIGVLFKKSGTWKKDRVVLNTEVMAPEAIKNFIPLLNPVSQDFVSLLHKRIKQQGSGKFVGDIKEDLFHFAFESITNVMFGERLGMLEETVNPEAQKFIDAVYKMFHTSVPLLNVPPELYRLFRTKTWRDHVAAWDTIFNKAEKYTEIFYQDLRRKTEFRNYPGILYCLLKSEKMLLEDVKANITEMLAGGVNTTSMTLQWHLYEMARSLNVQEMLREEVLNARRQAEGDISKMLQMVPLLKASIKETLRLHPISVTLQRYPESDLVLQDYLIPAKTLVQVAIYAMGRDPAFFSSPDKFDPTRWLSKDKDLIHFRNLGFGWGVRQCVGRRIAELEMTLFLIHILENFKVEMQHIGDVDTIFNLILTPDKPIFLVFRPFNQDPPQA
Outline: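 Bovine adrenal P450 scc preparation; inhibitor tested at 25 µM.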

[10] = target: T5, 3-oxo-5-alpha-steroid 4-dehydrogenase 1 (Homo sapiens, UniProt P18405); assay: Evaluated for the inhibitory activity against human steroid 5-alpha-reductase type I in human DU-145 cell assay at 5 nM of androstenedione; type: cell-based
T5 sequence (P18405 whole entry): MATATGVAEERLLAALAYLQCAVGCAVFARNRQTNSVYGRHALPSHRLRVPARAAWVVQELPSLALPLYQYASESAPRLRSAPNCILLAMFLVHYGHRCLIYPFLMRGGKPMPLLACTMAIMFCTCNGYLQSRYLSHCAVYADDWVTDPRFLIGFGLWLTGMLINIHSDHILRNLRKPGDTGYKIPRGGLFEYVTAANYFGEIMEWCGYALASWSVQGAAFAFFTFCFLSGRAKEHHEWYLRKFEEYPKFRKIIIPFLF
Outline: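 Whole human DU-145 cells as source of type 1 enzyme, incubated with radiolabeled androstenedione at 5 nM; HPLC separation of product. IC50 = inhibitor concentration giving 50% inhibition; mean of at least two experiments.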

[11] = target: T2, Steroid 17-alpha-hydroxylase/17,20 lyase; assay: Inhibition of human Cytochrome P450 17
Outline: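 Human testicular microsomes with 25 µM progesterone as substrate. Product quantified by RP-HPLC with UV detection. IC50 is the mean of at least two experiments.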

[12] = target: T1, Steroid 17-alpha-hydroxylase/17,20 lyase; assay: Inhibition of rat Cytochrome P450 17
Outline: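 Microsomes from rat testes with 25 µM progesterone as substrate. Product measured by RP-HPLC with UV detection. IC50 is the mean of at least two experiments.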

Structure (SMILES)	IC50 [3] [nM]	IC50 [4] [nM]	also measured
CC(=O)N1CCN(c2ccc(OCC3COC(Cn4ccnc4)(c4ccc(Cl)cc4Cl)O3)cc2)CC1 (stereo unspecified) [KETOCONAZOLE]	–	–	Decrease [1]: 44%; Decrease [2]: 57%
C/C(=N/O)[C@H]1CC=C2[C@@H]3CC=C4C[C@@H](O)CC[C@]4(C)[C@H]3CC[C@@]21C	125000	200	IC50 [5]: 420 nM
C/C(=N/O)C1CC=C2C3CC=C4CC(O)CCC4(C)C3CCC21C (stereo unspecified)	> 125000	> 2500	–
C/C(=N/O)C1=CCC2[C@@H]3CC=C4C[C@@H](O)CC[C@]4(C)[C@H]3CC[C@]12C (stereo partly specified)	> 125000	170	IC50 [5]: 520 nM
C[C@]12CC[C@H](O)C=C1CC[C@H]1C3CC/C(=C/C=N\O)[C@@]3(C)CC[C@@H]12 (stereo partly specified)	140	180	IC50 [6]: 430 nM
C/C(=N/O)[C@@]1(O)CCC2C3CC=C4CC(O)CCC4(C)C3CCC21C (stereo partly specified)	–	–	IC50 [7]: Not Active; IC50 [8]: Not Active
CC12CCC(O)CC1=CCC1C2CCC2(C)C(C/C=N/O)CCC12 (stereo unspecified)	2760	270	inhibition at 25 µM [9]: 74%
CC12CCC(O)CC1=CCC1C2CCC2(C)/C(=C/C=N/O)CCC12 (stereo unspecified)	> 125000	> 2500	–
C/C(CC1CCC2C3CCC4=CC(=O)CCC4(C)C3CCC12C)=N\O (stereo unspecified)	3600	> 2500	IC50 [10]: 900 nM; IC50 [6]: 470 nM
CC12CCC(O)CC1=CCC1C2CCC2(C)C(c3c[nH]cn3)=CCC12 (stereo unspecified)	–	–	IC50 [11]: 40 nM; IC50 [12]: 180 nM
